Experimental data as given in paper PMC3158820 (ACS chemical biology, 2011).
“Also recorded” adds a separate entry of the source.

How the values were obtained:
human ClpXP [1] = assay: Steady state peptidase activity assay; format: biochemical
human 20S proteasome = assay: Steady state peptidase activity assay; format: biochemical; settings: 2 µM DBN93, 200 nM human 20S proteasome, 100 µM FRETN 89–98, 500 µM ATP
In short: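 Run in 50 mM HEPES pH 8.0, 5 mM Mg(OAc)₂, 2 mM DTT at 37 °C, with reactions started by adding 20S proteasome. Cleavage was read as fluorescence emission at 420 nm (ex 320 nm). Rate was taken from the slope of the linear phase of the time course.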

human Lon [2] = molecular target: T1, human Lon (Homo sapiens, UniProt P36776); assay: Time-dependent inhibition of human Lon peptidase activity; format: biochemical
T1 sequence (P36776 68-959): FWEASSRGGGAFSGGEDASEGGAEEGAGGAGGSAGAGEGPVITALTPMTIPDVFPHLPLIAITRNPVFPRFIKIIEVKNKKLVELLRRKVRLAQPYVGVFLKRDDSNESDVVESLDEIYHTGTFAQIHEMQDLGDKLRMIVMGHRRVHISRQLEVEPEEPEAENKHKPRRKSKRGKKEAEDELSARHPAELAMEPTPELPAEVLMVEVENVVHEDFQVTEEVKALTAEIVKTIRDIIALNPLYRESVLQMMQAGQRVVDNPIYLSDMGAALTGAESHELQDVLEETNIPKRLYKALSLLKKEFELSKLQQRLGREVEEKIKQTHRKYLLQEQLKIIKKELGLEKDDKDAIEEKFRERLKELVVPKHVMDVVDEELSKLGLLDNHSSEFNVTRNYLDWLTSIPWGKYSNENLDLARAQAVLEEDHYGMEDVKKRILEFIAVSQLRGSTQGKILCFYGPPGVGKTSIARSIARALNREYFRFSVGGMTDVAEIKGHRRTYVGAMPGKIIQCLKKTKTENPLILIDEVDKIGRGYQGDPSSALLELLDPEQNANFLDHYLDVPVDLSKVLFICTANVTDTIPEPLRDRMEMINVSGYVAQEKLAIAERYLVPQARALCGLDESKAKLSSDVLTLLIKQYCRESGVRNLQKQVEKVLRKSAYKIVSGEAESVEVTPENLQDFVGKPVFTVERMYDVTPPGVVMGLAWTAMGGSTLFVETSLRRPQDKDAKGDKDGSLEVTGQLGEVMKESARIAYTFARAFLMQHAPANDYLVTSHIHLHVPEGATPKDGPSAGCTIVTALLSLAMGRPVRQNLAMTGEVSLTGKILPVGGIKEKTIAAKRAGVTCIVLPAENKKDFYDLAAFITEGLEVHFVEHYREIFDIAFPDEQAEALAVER

human Lon [3] = molecular target: T1, human Lon; assay: Inhibition of α-casein degradation by hLon; format: biochemical; settings: 10 µM DBN93, 10 µM casein, 1 µM hLon, 5 mM ATP, SDS-PAGE
In short: (§1)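 Digests in 50 mM Tris pH 8.1, 15 mM Mg(OAc)₂, 5 mM DTT were run at 37 °C ±inhibitor. Aliquots were quenched with SDS loading dye at time points from 0 to 90 min, run on 12.5% SDS-PAGE and stained with Coomassie Blue.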

human ClpXP [4] = assay: Inhibition of α-casein degradation by hClpXP; format: biochemical; settings: 10 µM DBN93, 10 µM casein, 2 µM ClpX and 2 µM ClpP, 5 mM ATP, SDS-PAGE
In short: as §1

[5] = system: HeLa mitochondrial lysate immunodepleted of Lon; assay: FRETN 89–98 cleavage in Lon-immunodepleted HeLa mitochondrial lysate; format: biochemical, human; settings: 10 µM DBN93, 100 µM FRETN 89–98, 1 mM ATP; at least three trials
In short: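 Affinity-purified anti-hLon was incubated overnight at 4 °C with HeLa mitochondria in 25 mM Tris pH 7.5, 100 mM NaCl, 0.1% Tween 20. Protein A agarose was pelleted, and the supernatant was desalted into 50 mM KPi pH 7, 20% glycerol, 0.1% Tween 20, then Bradford-quantified. Emission at 420 nm (ex 320 nm) was read for 1 hr.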

[6] = system: Lon in isolated rat liver mitochondria; assay: In organello degradation of 35S-labeled StAR in isolated mitochondria; format: cell-based
In short: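 ³⁵S-Met StAR precursor was made by in vitro transcription and reticulocyte-lysate translation, then imported for 30 min at 30 °C into rat liver mitochondria (600 µg) in HSB buffer with ATP, GTP, NADH and creatine kinase system. Non-imported protein was removed with trypsin on ice, then trypsin inhibitor. Pellets were chased at 30 °C ±inhibitor, TCA-precipitated, run on 12% SDS-PAGE with autoradiography, and bands quantified. Mean of 3 independent experiments, SEM, Student's t-test.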

S. Typhimurium Lon = settings: cited from earlier work
[7] = S. Typhimurium Lon, error s.e.m.

For dansyl-YRGIT-Abu-B(OH)2 [DBN93], the “inhibition of hClpXP” value (human ClpXP [1]; general statement) was “does not inhibit this protease; also recorded: not inhibited”, the “effect on cleavage of FRETN 89–98 by hClpXP” value (human ClpXP [1]; up to 4 µM DBN93 (1 and 4 µM, Figure 5a)) was “not affected” and the “inhibition of 20S proteasome catalyzed cleavage of FRETN 89–98” value (human 20S proteasome) was “inhibited the cleavage; also recorded: inhibits”. The “time dependence of inhibition of hLon peptidase activity” value (human Lon [2]; Figure 3, panel a) was “inhibited by DBN93 in a time-dependent manner”, the “Ki* of hLon vs Ki* of bacterial Lon” value (human Lon [2]; overall inhibitor potency) was “comparable to the Ki* determined previously for bacterial Lon” and the “inhibition of α-casein degradation by hLon” value (human Lon [3]) was “inhibited α-casein degradation by hLon”. For the same substance, the “inhibition of α-casein degradation by hClpXP” value (human ClpXP [4]) was “not by hClpXP”, the “effect on peptide cleavage in Lon-immunodepleted mitochondria” value [5] was “no decrease in peptide cleavage” and the “inhibition of StAR degradation in mitochondria” value ([6]; 10 µM DBN93, 1 or 2 hr chase, rat mitochondria, n=3) was “inhibits degradation of StAR”. For the same substance, the “penetration of mitochondrial membranes” value ([6]; intact rat mitochondria, 10 µM DBN93, inferred from StAR degradation) was “can penetrate the mitochondrial membranes”, the “inhibition of Lon” value (S. Typhimurium Lon; 4 µM DBN93 (condition of the hClpXP test)) was “completely inhibited” and the k3 (S. Typhimurium Lon; [7]) was 1.0 ± 0.3 × 10^5 M^−1s^−1. The k4 (S. Typhimurium Lon; [7]) was 0.022 ± 0.007 s⁻¹, the k5 (S. Typhimurium Lon; [7]) was 0.0032 ± 0.0003 s⁻¹ and the k6 (S. Typhimurium Lon; [7]) was 0.00028 ± 0.00002 s⁻¹.
